# Laboratory results published in ChEMBL document CHEMBL4130344, “Substituted arylsulphonamides as inhibitors of perforin-mediated lysis” (Eur J Med Chem, 2017).
# Experiment: Metabolic stability in human liver microsomes assessed as parent compound remaining at 3 uM after 30 mins by LC-MS/MS method
# Type: ADME, microsome
# Settings: read-out: Stability
# How it was run: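 Compounds were tested as sodium salts. The read-out was the percentage of parent compound remaining after 30 min exposure to human microsomes.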
row,Compound,"remaining at 0.5 h, 3 µM"
1,CN1Cc2cc(-c3ccc(-c4cncc(NS(=O)(=O)c5c(F)cc(F)cc5F)c4)s3)ccc2C1=O,63%
2,CN1Cc2cc(-c3ccc(-c4cncc(NS(=O)(=O)c5ccc([N+](=O)[O-])cc5)c4)s3)ccc2C1=O,39%
3,CN1Cc2cc(-c3ccc(-c4cncc(NS(=O)(=O)c5ccc(C#N)cc5)c4)s3)ccc2C1=O,52%

# The remaining lines, values ahead:
row,"remaining at 0.5 h, 3 µM",Compound
1,57%,CN1Cc2cc(-c3ccc(-c4cncc(NS(=O)(=O)c5cccc(C(F)(F)F)c5)c4)s3)ccc2C1=O
2,14%,CN1Cc2cc(-c3ccc(-c4cncc(NS(=O)(=O)c5ccccc5C(F)(F)F)c4)s3)ccc2C1=O
